ChEMBL document CHEMBL5678818, “Discovery of potent SOS1 inhibitors that block RAS activation via disruption of the RAS-SOS1 interaction” (Proc Natl Acad Sci U S A, 2019)
The source made the active and inactive calls. The rule behind the calls is not given here.

Experiments:
[1] = target: Son of sevenless homolog 2 (Homo sapiens, UniProt Q07890); experiment: Inhibition of N-terminal His10-tagged wild-type recombinant human SOS2 catalytic domain (564 to 1043 residues) expressed in Escherichia coli assessed as reduction in KRAS G12C mutant activation preincubated for 10 mins with KRAS followed by SOS2 addition measured after 30 mins in presence of EDA-GTP-DY-647P1 by HTRF analysis
[2] = target: T1, Guanine nucleotide exchange factor DBS (Homo sapiens, UniProt O15068); experiment: Inhibition of human DBS assessed as reduction in CDC42 activation preincubated for 1 min with CDC42 followed by DBS addition measured after 20 mins in presence of EDA-GTP-DY-647P1 by HTRF analysis
T1 sequence (O15068 whole entry): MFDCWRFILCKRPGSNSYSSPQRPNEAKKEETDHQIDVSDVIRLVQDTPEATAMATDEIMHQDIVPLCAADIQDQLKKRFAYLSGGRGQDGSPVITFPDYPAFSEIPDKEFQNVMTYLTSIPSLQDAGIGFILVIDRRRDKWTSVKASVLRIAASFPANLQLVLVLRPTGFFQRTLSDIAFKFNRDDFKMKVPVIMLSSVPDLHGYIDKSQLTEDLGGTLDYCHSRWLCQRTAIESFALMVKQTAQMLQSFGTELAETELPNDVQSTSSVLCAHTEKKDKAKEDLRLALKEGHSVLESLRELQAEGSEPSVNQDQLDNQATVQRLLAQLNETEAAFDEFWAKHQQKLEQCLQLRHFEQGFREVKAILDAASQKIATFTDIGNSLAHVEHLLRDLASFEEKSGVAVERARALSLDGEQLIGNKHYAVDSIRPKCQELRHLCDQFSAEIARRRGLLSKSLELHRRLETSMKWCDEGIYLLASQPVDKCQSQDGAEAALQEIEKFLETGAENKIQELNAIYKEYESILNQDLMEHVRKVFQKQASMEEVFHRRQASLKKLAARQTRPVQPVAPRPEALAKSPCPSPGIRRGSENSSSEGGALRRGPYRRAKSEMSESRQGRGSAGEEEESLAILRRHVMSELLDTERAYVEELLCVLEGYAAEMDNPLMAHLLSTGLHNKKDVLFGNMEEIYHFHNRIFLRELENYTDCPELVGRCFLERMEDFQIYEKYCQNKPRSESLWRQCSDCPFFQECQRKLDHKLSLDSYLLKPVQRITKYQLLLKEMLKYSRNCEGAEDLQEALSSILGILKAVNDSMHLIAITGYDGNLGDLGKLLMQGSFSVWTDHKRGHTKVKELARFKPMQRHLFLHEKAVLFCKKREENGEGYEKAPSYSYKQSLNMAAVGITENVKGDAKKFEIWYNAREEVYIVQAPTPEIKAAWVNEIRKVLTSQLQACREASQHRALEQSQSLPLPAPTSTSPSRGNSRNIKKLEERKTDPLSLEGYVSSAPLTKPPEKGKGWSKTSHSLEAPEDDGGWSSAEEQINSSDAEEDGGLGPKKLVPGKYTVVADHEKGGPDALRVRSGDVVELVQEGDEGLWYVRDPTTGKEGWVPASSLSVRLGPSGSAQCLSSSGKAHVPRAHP

[3] = target: Epidermal growth factor receptor (Homo sapiens, UniProt P00533); experiment: Inhibition of human EGFR using biotin-aminohexyl-AEEEEYFELVAKKK as substrate preincubated for 15 mins followed by substrate/ATP addition measured after 20 mins by FRET assay
[4] = target: GTPase KRas (Homo sapiens) (UniProt P01116); experiment: Stabilization of N-terminal His10-tagged wild-type recombinant human KRAS (1 to 169 residues) expressed in Escherichia coli assessed as change in melting temperature at 100 uM with heating from 25 to 85 degreeC by thermal shift assay
[5] = target: T2, Son of sevenless homolog 1 (Homo sapiens) (UniProt Q07889); experiment: Stabilization of N-terminal His10-tagged wild-type recombinant human SOS1 catalytic domain (564 to 1049 residues) expressed in Escherichia coli assessed as change in melting temperature at 100 uM with heating from 25 to 85 degreeC by thermal shift assay
T2 sequence (whole entry): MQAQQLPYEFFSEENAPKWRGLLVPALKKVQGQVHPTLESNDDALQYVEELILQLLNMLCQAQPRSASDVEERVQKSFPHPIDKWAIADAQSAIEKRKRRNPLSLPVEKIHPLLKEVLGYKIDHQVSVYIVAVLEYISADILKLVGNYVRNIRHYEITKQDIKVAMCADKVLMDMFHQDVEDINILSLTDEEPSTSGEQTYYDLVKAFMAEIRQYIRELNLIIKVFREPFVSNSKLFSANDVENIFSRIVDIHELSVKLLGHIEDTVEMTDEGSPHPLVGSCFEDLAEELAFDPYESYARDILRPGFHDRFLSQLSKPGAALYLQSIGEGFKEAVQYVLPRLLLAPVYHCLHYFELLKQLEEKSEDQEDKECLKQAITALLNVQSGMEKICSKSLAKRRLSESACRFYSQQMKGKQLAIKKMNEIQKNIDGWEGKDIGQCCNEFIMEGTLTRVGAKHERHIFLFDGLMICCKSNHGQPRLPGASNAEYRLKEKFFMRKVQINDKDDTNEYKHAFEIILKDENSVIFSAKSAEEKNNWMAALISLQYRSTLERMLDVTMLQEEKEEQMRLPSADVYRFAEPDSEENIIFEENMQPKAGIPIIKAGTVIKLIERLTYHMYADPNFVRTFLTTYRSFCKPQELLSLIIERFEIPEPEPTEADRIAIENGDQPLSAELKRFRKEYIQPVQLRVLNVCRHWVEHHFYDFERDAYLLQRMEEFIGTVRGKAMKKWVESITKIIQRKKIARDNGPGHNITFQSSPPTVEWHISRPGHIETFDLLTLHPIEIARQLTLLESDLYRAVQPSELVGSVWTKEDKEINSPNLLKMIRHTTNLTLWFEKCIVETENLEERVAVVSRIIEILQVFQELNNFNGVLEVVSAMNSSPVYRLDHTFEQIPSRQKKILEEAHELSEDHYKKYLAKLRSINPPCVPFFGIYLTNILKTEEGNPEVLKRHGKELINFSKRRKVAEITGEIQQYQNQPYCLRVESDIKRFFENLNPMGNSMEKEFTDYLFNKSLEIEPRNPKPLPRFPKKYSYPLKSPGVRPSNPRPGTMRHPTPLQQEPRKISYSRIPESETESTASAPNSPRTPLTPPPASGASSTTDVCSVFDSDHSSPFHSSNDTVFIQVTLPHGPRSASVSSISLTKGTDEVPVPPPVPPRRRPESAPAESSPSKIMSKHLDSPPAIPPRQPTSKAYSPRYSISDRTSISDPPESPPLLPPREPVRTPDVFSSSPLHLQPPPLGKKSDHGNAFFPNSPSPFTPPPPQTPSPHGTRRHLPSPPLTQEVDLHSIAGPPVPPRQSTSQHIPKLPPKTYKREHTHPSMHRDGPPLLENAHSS

[6] = test system: GTPase KRas (Homo sapiens), P01116 [G12C]; experiment: Stabilization of N-terminal GST-tagged recombinant human KRAS G12C mutant (1 to 169 residues) expressed in Escherichia coli assessed as change in melting temperature at 100 uM with heating from 25 to 85 degreeC by thermal shift assay
K562 [7] = experiment: Antiproliferative activity against human K562 cells assessed as inhibition of cell viability incubated for 72 hrs by Cell Titer Glo assay; format: functional, cell-based; settings: K562, 72 h
Method in brief: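 K-562 cells (wild-type KRAS, sourced from ATCC) were tested for antiproliferative response.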

NCI-H358 = experiment: Antiproliferative activity against human NCI-H358 cells assessed as inhibition of cell viability incubated for 72 hrs by Cell Titer Glo assay; format: functional, cell-based; settings: NCI-H358, 72 h
Method in brief: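 NCI-H358 cells (KRAS G12C mutant) were sourced from ATCC.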

Calu-1 [8] = experiment: Antiproliferative activity against human Calu-1 cells assessed as inhibition of cell viability incubated for 72 hrs by Cell Titer Glo assay; format: functional, cell-based; settings: Calu-1, 72 h
K562 [9] = experiment: Effect on total ERK level in human K562 cells incubated for 60 mins by HTRF analysis; format: functional, cell-based
Method in brief: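 K-562 cells (wild-type KRAS) were sourced from ATCC. Cells were incubated with compound for 60 min, and total ERK was quantified alongside pERK.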

Calu-1 [10] = experiment: Effect on total ERK level in human Calu-1 cells incubated for 24 hrs by HTRF analysis; format: functional, cell-based
Method in brief: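 Calu-1 cells carry two KRAS G12C alleles and were sourced from CLS. Total and pERK levels were both analyzed after compound treatment.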

KG-1 = experiment: Antiproliferative activity against human KG-1 cells assessed as inhibition of cell viability incubated for 72 hrs by Cell Titer Glo assay; format: functional, cell-based
THP-1 = experiment: Antiproliferative activity against human THP-1 cells assessed as inhibition of cell viability incubated for 72 hrs by Cell Titer Glo assay; format: functional, cell-based
[11] = test system: SOS1-KRAS (Homo sapiens), Q07889+P01116 [G12C]; experiment: Binding affinity to N-terminal GST-tagged recombinant human KRAS G12C mutant (1 to 169 residues) expressed in Escherichia coli/N-terminal His10-tagged wild-type recombinant human SOS1 catalytic domain (564 to 1049 residues) expressed in Escherichia coli at 200 uM by STD-NMR analysis
[12] = test system: GTPase KRas (Homo sapiens), P01116 [G12C]; experiment: Binding affinity to N-terminal GST-tagged recombinant human KRAS G12C mutant (1 to 169 residues) expressed in Escherichia coli at 200 uM by STD-NMR analysis
[13] = target: T2, Son of sevenless homolog 1 (Homo sapiens); experiment: Binding affinity to N-terminal His10-tagged wild-type recombinant human SOS1 catalytic domain (564 to 1049 residues) expressed in Escherichia coli at 200 uM by STD-NMR analysis
Homo sapiens [14] = species on record: Homo sapiens; experiment: Stabilization of N-terminal His10-tagged 15N-labeled recombinant human KRAS G12C/C118S mutant (1 to 169 residues) expressed in Escherichia coli/N-terminal His10-tagged wild-type recombinant human SOS1 catalytic domain (564 to 1049 residues) expressed in Escherichia coli at 1 mM incubated for 30 mins by 2D-NMR analysis
Homo sapiens [15] = species on record: Homo sapiens; experiment: Stabilization of N-terminal His10-tagged recombinant human KRAS G12C/C118S mutant (1 to 169 residues) expressed in Escherichia coli/Series S C1 sensor chip-immobilized biotinylated N-terminal His10-tagged wild-type recombinant human SOS1 catalytic domain (564 to 1049 residues) expressed in Escherichia coli at 100 to 500 uM measured for 360 secs by SPR analysis; settings: dose 100-500 µM, time 360.0 sec
Method in brief: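 SOS1cat is immobilized on the chip, and 250 nM KRASG12C_C118S is flowed over with or without test compound. Compound alone at 100, 250 and 500 µM is also injected to gauge unspecific binding to SOS1cat. Buffer injection serves as the blank.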

Homo sapiens [16] = species on record: Homo sapiens; experiment: Stabilization of N-terminal His10-tagged recombinant human KRAS G12C/C118S mutant (1 to 169 residues) expressed in Escherichia coli/N-terminal His10-tagged wild-type recombinant human SOS1 catalytic domain (564 to 1049 residues) expressed in Escherichia coli by HTRF analysis
Method in brief: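 HTRF equilibrium-binding read-out of KRASG12C_C118S with SOS1cat, detected by fluorescently labelled antibodies including a terbium donor. Signal normalized with DMSO control as 100% and no-SOS1cat wells as 0%. Data are mean ± SD, n = 4.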

## CNCc1ccccc1-c1csc(C(C)Nc2nc(C)nc3cc(OC)c(OC)cc23)c1 (centres undefined)
[1]
  IC50: > 20000 nM
[2]
  IC50: > 20000 nM
[3]
  IC50: > 20000 nM
[4]
  ΔTm: -0.67 °C
[5]
  ΔTm: 2.96 °C
[6]
  ΔTm: -0.57 °C
K562 [7]
  IC50: 1100 nM
NCI-H358
  IC50: 2660 nM
Calu-1 [8]
  IC50: 2050 nM
K562 [9]
  Activity: inactive
Calu-1 [10]
  Activity: inactive
KG-1
  Activity: Active
THP-1
  Activity: Active

## NCc1nn(-c2ccccc2)c2c1CCC2
[11]
  Activity: Active
[12]
  Activity: inactive
[13]
  Activity: inactive
Homo sapiens [14]
  Activity: Active
Homo sapiens [15]
  Activity: Active
Homo sapiens [16]
  Activity: Active
